Source: ChEMBL document CHEMBL4513216, “Probing the Open Global Health Chemical Diversity Library for Multistage-Active Starting Points for Next-Generation Antimalarials” (ACS Infect Dis, 2020)

Assay: Toxicity liver stage against HepG2, at 10uM
Type: cell-based
Parameters: test concentration 10 uM, cell line HepG2-A16-CD81EGFP
Conditions: human, HepG2-A16-CD81EGFP cells; read-out: INHIBITION
Summary of the method: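 Uninfected HepG2-A16-CD81EGFP cells, 3 × 10^3 per well, 1536-well, plated on prespotted compound at 10 μM final, parasite-free screening media added to match infected plates; puromycin 10 μM positive, DMSO 0.5% negative; run in parallel with 48 h PbLuc assay at 37 °C, 5% CO2; viability by CellTiter-Glo luminescence, normalized to controls.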

COC(=O)c1cccc2nc([C@H]3CCN(Cc4ccccc4)C3)oc12
cytotoxicity at 10 µM: 6.06%

CCOC(=O)[C@@H]1[C@@H](OC)C(=O)N(C)C12CCN(C(=O)C(CC)CC)CC2
cytotoxicity at 10 µM: -0.00815%

CCCC(O)CN1CCC(=O)N(C)Cc2cc(F)ccc21 (configuration not stated)
cytotoxicity at 10 µM: -124%

CC(C)(C)OC(=O)N1CC(=O)N(Cc2ccco2)CC(O)C1 (configuration not stated)
cytotoxicity at 10 µM: 4.11%

O=c1c(NCCO)c(N2CCN(c3ccccc3)CC2)c1=O
cytotoxicity at 10 µM: -6.95%

CCCNC(=O)Cn1nc(C)c2cnn(C(C)(C)C)c2c1=O
cytotoxicity at 10 µM: -3.57%

CC(=O)Nc1cnc(Oc2ccccc2F)nc1
cytotoxicity at 10 µM: -4.23%

O=C(c1ncn2c1CNS(=O)(=O)c1ccccc1-2)N1CC=CC1
cytotoxicity at 10 µM: 10.5%

Cc1cccc(NC(=O)N2Cc3c(CN(C)C)nn(C)c3C2)c1
cytotoxicity at 10 µM: 7.77%

CCCS(=O)(=O)N1CCC2(CC(=O)N(c3cnn(C)c3)C2)C1 (configuration not stated)
cytotoxicity at 10 µM: 4.59%

CCOCCCNC(=O)CN(c1cccc(F)c1)S(C)(=O)=O
cytotoxicity at 10 µM: 7.77%

COC(=O)c1cccc(C(=O)N2CCN(c3ccccc3F)CC2)n1
cytotoxicity at 10 µM: -10.9%

CC(=O)NCC(=O)N1C[C@H](OCc2cccnc2)[C@H]2COC[C@H]21
cytotoxicity at 10 µM: -7.12%

O=C(NCc1cccc(F)c1)N1CCC2(CC(=O)N(c3ccsc3)C2)C1 (configuration not stated)
cytotoxicity at 10 µM: -10%

CCn1nc(C)c2c1cnn2CCNS(=O)(=O)CC
cytotoxicity at 10 µM: 2.63%

CN(C)Cc1cn(-c2ccccc2C(=O)NCC2CCCCN2C)cn1 (configuration not stated)
cytotoxicity at 10 µM: -0.94%

O=S1(=O)NCC2(CCN(Cc3ccc(Cl)s3)C2)Oc2ncccc21 (configuration not stated)
cytotoxicity at 10 µM: 4.65%

COCCNC(=O)N1CCN(C(C)C(=O)NC(C)C)CC1 (configuration not stated)
cytotoxicity at 10 µM: 10.6%

O=S(=O)(NC1CCCOC1)c1ccc(C(F)(F)F)nc1 (configuration not stated)
cytotoxicity at 10 µM: -1.38%

O=C(COCCOc1ccccc1)NC1CCN(C(=O)C2CC2)CC1
cytotoxicity at 10 µM: -7.67%

CC(C)c1nnc(CN2CCc3ccc(S(N)(=O)=O)cc32)o1
cytotoxicity at 10 µM: 3.2%

COc1cccc2c1CCC2NC(=O)NCc1csc(N(C)C)n1 (configuration not stated)
cytotoxicity at 10 µM: -1.37%

COc1cccc(-c2nc(CNCc3cccnc3)cs2)c1
cytotoxicity at 10 µM: -9.37%

Cc1oc(CNC(=O)Cc2cccc(OC(F)F)c2)cc1C(=O)O
cytotoxicity at 10 µM: 7.04%

CC(O)C1CCN(c2cc(Cl)ccc2C#N)CC1 (configuration not stated)
cytotoxicity at 10 µM: 4.92%

Cc1noc(C)c1C(=O)NCCc1cccs1
cytotoxicity at 10 µM: 12%

O=C(Nc1cn[nH]c1)NC1CCN(c2ccccc2OC(F)F)C1 (configuration not stated)
cytotoxicity at 10 µM: 26.1%

Cc1ccn2ncc(C(=O)N3CCCC(c4noc(C)n4)C3)c2n1 (configuration not stated)
cytotoxicity at 10 µM: -7.29%

COc1cc(C2(C(=O)NCC(=O)NC3CC3)CC2)ccc1C
cytotoxicity at 10 µM: -17.4%

CCOc1ncccc1NC(=O)N1CCCC1c1cc(C)no1 (configuration not stated)
cytotoxicity at 10 µM: 0.87%

Cc1ccccc1C(O)CNS(=O)(=O)Cc1cccc(C#N)c1 (configuration not stated)
cytotoxicity at 10 µM: -5.43%

CC(C)S(=O)(=O)CC(=O)NCC(Cc1ccc(F)cc1)C(N)=O (configuration not stated)
cytotoxicity at 10 µM: 6.75%

CC(c1nc(C(C)(C)C)no1)N1CCN(C(=O)CN2CCOCC2)CC1 (configuration not stated)
cytotoxicity at 10 µM: -3.51%

O=C(c1ccc(Cl)o1)N1CCCC1c1nnc2n1CCCCC2 (configuration not stated)
cytotoxicity at 10 µM: -4.52%

O=C(c1cccnc1OCC(F)(F)F)N1CCCn2ncnc21
cytotoxicity at 10 µM: -6.47%

NC(=O)c1ccc(CN2CCC(N3CCCC3)CC2)cc1
cytotoxicity at 10 µM: -2.3%

CCCC(C#N)NC(=O)COC1CCCCC1 (configuration not stated)
cytotoxicity at 10 µM: 8.71%

CCn1nc(C)c(S(=O)(=O)Nc2ccccc2C(=O)OC)c1C
cytotoxicity at 10 µM: -0.678%

CC(C)(C)c1ncc(C(=O)NCCn2ccnc2)s1
cytotoxicity at 10 µM: 3.39%

COc1ccc(-n2ccc(CNCc3cccc(OC)c3)n2)cc1
cytotoxicity at 10 µM: 3.12%

CCCNC(=O)C1CCN(CC(O)c2ccccc2)CC1 (configuration not stated)
cytotoxicity at 10 µM: -2.21%

Nc1cc2c(nn1)CCN(C(=O)c1ccccc1Oc1cccnc1)C2
cytotoxicity at 10 µM: -6.21%

CS(=O)(=O)NCCCNCc1cc(F)ccc1Br
cytotoxicity at 10 µM: 15.7%

O=C1CC[C@H](C(=O)Nc2cnn(-c3ccccc3Br)c2)N1
cytotoxicity at 10 µM: -2.84%

CC(C)c1ccc(CS(=O)(=O)Cc2nc(N)nc(N(C)C)n2)cc1
cytotoxicity at 10 µM: 7.34%

CC(OCC1CC1)C(=O)NCc1ccc(Cn2ccnc2)cc1 (configuration not stated)
cytotoxicity at 10 µM: 15.6%

Cc1cc(C)n(CC2CCCN2CCCS(=O)(=O)N(C)C)n1 (configuration not stated)
cytotoxicity at 10 µM: -13.2%

CN(Cc1ccco1)Cc1ccccc1CNC(=O)c1cc[nH]n1
cytotoxicity at 10 µM: -8.11%

CCc1ccc(C2CCCCCN2Cc2nc(CCOC)no2)o1 (configuration not stated)
cytotoxicity at 10 µM: 1.15%

CN(C)C1COC2(CCN(Cc3ccncc3)CC2)C1 (configuration not stated)
cytotoxicity at 10 µM: -69.2%

CSCC[C@@H](CO)n1ccnc1-c1nccn1C
cytotoxicity at 10 µM: -2.84%

OCCCN1CCOC(c2ccc(F)cc2)C1 (configuration not stated)
cytotoxicity at 10 µM: -7.09%

CSCc1noc(CN2CCC3(CC2)CC(=O)N(CC(C)C)C3)n1
cytotoxicity at 10 µM: -0.0813%

Cn1ccnc1CN(CCO)C(=O)c1nc2ccccc2s1
cytotoxicity at 10 µM: 4.46%

O=c1[nH]ccc2cc(-c3cc(O)cc(CCC4CCCCN4)c3)ccc12 (configuration not stated)
cytotoxicity at 10 µM: 1.81%

O=C(c1cccc(F)c1)N1C[C@@H](CN2CCCCC2)[C@@H](CO)C1
cytotoxicity at 10 µM: 3.78%

Cc1ccc(-c2nc(CN3CCOCC3)no2)cc1N1CCNC1=O
cytotoxicity at 10 µM: -5.73%

Cc1ccccc1-n1cc(CN(C)C[C@@H]2CCCN3CCCC[C@H]23)cn1
cytotoxicity at 10 µM: -3.09%

CN(Cc1cc2cc(F)ccc2[nH]1)c1cc(C2CCCNC2)ncn1 (configuration not stated)
cytotoxicity at 10 µM: 7.16%

CCn1ccc(C(=O)N(C)Cc2cnn(-c3cccc(OC)c3)c2)n1
cytotoxicity at 10 µM: 6.26%

CCN(CC)CCC(=O)N1CCc2c(nc(N(C)C)nc2N(C)C)C1
cytotoxicity at 10 µM: -14.4%

Cc1n[nH]c(C)c1CNc1ccc(-c2nc(C3CC3)no2)cn1
cytotoxicity at 10 µM: -24.3%

CC(C)=CCN1CC2(CCN(Cc3c(F)cccc3F)CC2)CC1=O
cytotoxicity at 10 µM: -17%

CC(C)N(C)CCC(=O)N1CCCC(c2ccc(C(=O)O)cc2)C1 (configuration not stated)
cytotoxicity at 10 µM: -4.1%

COc1ccc2cc(-c3n[nH]cc3CN3CCSCC3)ccc2c1
cytotoxicity at 10 µM: 2.22%

O=C(NCCCN1CCOCC1)C1CCCN(Cc2ccco2)C1 (configuration not stated)
cytotoxicity at 10 µM: -0.911%

Cc1ncsc1CCN(C)Cc1cc2n(n1)CCN(S(C)(=O)=O)C2
cytotoxicity at 10 µM: -12.8%

O=C(CSc1ccccn1)N1CCN(CCO)[C@@H]2CS(=O)(=O)C[C@@H]21
cytotoxicity at 10 µM: 9.87%

Cc1nc(C)c(C(=O)NCCNc2cc(N3CCCC3)ncn2)s1
cytotoxicity at 10 µM: -73.4%

NC(=O)c1cc(-c2cccc(C(=O)O)c2)cs1
cytotoxicity at 10 µM: 2.77%

CN(C)C(C(=O)N1CCCC1)c1ccccc1F (configuration not stated)
cytotoxicity at 10 µM: 7.35%

N#Cc1ccccc1C(=O)N1C[C@H](CO)C[C@H](CN2CCCC2)C1
cytotoxicity at 10 µM: -17%

CCCS(=O)(=O)N1CCN(c2ccnc(N3CCCC3)n2)CC1
cytotoxicity at 10 µM: -11.3%

CC(C)CN1CCCn2nc(CNC(=O)c3cccnc3O)cc2C1
cytotoxicity at 10 µM: -14.4%

CCCc1nc(C(C)(C)NC(=O)C2CC(=O)N(CC)C2)no1 (configuration not stated)
cytotoxicity at 10 µM: 3.51%

COc1ccc(OC)c(CNCc2c(C(C)C)nn(C)c2N(C)C)c1
cytotoxicity at 10 µM: -5.89%

CC(Cn1ccnc1)NC(=O)Nc1ccccn1 (configuration not stated)
cytotoxicity at 10 µM: -16.4%

CCOCC(O)CN1CCN(C(=O)c2ccc3c(c2)COC3)CC1 (configuration not stated)
cytotoxicity at 10 µM: -0.0716%

COC(=O)CN1CCCN(C(=O)CCOc2cccc(C)c2C)CC1
cytotoxicity at 10 µM: -1.73%

Cc1cc(C)n(CC2CN(c3cnc4ccccc4n3)CCO2)n1 (configuration not stated)
cytotoxicity at 10 µM: -2.42%

CCc1nc(CN(C(C)=O)C2CCN(CCc3ccccn3)C2)no1 (configuration not stated)
cytotoxicity at 10 µM: -11.6%

CCN1CCN(c2ccc(CNC(=O)c3ccccc3F)cn2)CC1
cytotoxicity at 10 µM: -16.4%

COc1ccc(Cl)cc1C(=O)NC(CC(=O)O)c1cccs1 (configuration not stated)
cytotoxicity at 10 µM: -6.16%

Cc1ccc(C(=O)NCc2ccc(N3CCCC(C(N)=O)C3)cc2)o1 (configuration not stated)
cytotoxicity at 10 µM: 0.742%

COc1ncccc1CNC(=O)Nc1cc(C)nn1C
cytotoxicity at 10 µM: -5.13%

CCN1CCC(CNC(=O)C2(c3ccc(F)cc3)CC2)C1 (configuration not stated)
cytotoxicity at 10 µM: -23%

Cc1cnn(CC2CN(Cc3nccn3CC(F)(F)F)CCO2)c1 (configuration not stated)
cytotoxicity at 10 µM: -11.7%

CCCc1n[nH]c(C2CN(CCC(F)(F)F)CCO2)n1 (configuration not stated)
cytotoxicity at 10 µM: -13.9%

CCn1cnnc1CNC(=O)c1cc(F)ccc1OC
cytotoxicity at 10 µM: -14.3%

O=C(Nc1cc(C(F)(F)F)c[nH]c1=O)N1CCCSCC1
cytotoxicity at 10 µM: -5.77%

Cc1nc(C)n(CC2CCCN2CC(=O)Nc2ccnn2C(C)C)n1 (configuration not stated)
cytotoxicity at 10 µM: -14%

CCc1[nH]ncc1C(=O)N1CCCN(Cc2cnn(C(C)C)c2)CC1
cytotoxicity at 10 µM: -12%

O=C(c1ccc2c(c1)OCO2)N1CCN(c2cnccn2)CC1
cytotoxicity at 10 µM: -7.1%

O=C(NCc1nn(-c2ccccc2)c2c1CCC2)NC1CC1
cytotoxicity at 10 µM: -9.14%

Cc1nn(C)c(C)c1C1CCCN1Cc1cccc(C(=O)N(C)C)c1 (configuration not stated)
cytotoxicity at 10 µM: -11.9%

CCN(CC1CCCO1)C(=O)Nc1cc(C(=O)OC)ccc1F (configuration not stated)
cytotoxicity at 10 µM: -4.77%

CCn1cnnc1CNC(=O)N(C)Cc1ccc2c(c1)OCCO2
cytotoxicity at 10 µM: -1.96%

CCn1cc(NC(=O)NCc2ccc(CN3CCOCC3)cc2)cn1
cytotoxicity at 10 µM: -6.63%

c1cc(CN2CCc3ncnc(C4CCOC4)c3CC2)ccn1 (configuration not stated)
cytotoxicity at 10 µM: -0.703%

c1coc(CNc2ncc3c(n2)C2(CCNC2)COC3)c1 (configuration not stated)
cytotoxicity at 10 µM: 10.7%

O=C(c1ccncc1)N1CCCn2nnc(COCCO)c2C1
cytotoxicity at 10 µM: 10.5%

O=C([C@H]1C[C@H]2OCC[C@H]2N(CC2CC2)C1)N1CCCCO1
cytotoxicity at 10 µM: -69.2%

CCc1c(C)[nH]c(C(C)(N)CC)nc1=O (configuration not stated)
cytotoxicity at 10 µM: -4.04%

Cc1ccc(NCc2cn3c(n2)CN(Cc2ccc(C)o2)CC3)nn1
cytotoxicity at 10 µM: 8.19%

COc1cccc(CN2C[C@@H]3COC[C@]3(CN3CCOCC3)C2)c1
cytotoxicity at 10 µM: -80.6%

COCCN1CCO[C@@H]2CN(C(=O)NCc3cccnc3)CC[C@@H]2C1
cytotoxicity at 10 µM: 6.65%

CCOCC1CN(Cc2ccncc2)Cc2nn(C)cc21 (configuration not stated)
cytotoxicity at 10 µM: -79.8%

COCCN1CCC12CCN(c1ncccn1)C2 (configuration not stated)
cytotoxicity at 10 µM: 9.76%

CCOCC1CN(S(C)(=O)=O)Cc2cnn(CC3CCOCC3)c21 (configuration not stated)
cytotoxicity at 10 µM: -0.851%

CN1CCN(C2CCN(C(=O)CCC3CCCC3)CC2)CC1
cytotoxicity at 10 µM: 6.35%

CN(C)C(=O)C1CCC2(CCNCC2)C1 (configuration not stated)
cytotoxicity at 10 µM: 8.59%

CCOC(=O)c1cnn(C2CCN(C(=O)CC3C=CCC3)CC2)c1N (configuration not stated)
cytotoxicity at 10 µM: 7.87%
